Data taken from ChEMBL document CHEMBL1132170, “Structural and conformational requirements for high-affinity binding to the SH2 domain of Grb2(1)” (J Med Chem, 1999).
Square brackets hold non-standard residues; d marks the D form. Peptide text beside a SMILES is read from it. * marks the point of attachment. pY = N[C@@H](Cc1ccc(OP(=O)(O)O)cc1)C(=O)O; Propionyl = CCC(=O)*; NHBu = CCCCN*

Legend:
[1] = biological target: Proto-oncogene tyrosine-protein kinase Src (Homo sapiens, UniProt P12931); test: Inhibitory activity against binding of Src protein tyrosine kinase SH2 domain to biotinylated EPQY*EEIPI Peptide by ELISA.
Sequence of Proto-oncogene tyrosine-protein kinase Src (P12931 2-536 limits assumed): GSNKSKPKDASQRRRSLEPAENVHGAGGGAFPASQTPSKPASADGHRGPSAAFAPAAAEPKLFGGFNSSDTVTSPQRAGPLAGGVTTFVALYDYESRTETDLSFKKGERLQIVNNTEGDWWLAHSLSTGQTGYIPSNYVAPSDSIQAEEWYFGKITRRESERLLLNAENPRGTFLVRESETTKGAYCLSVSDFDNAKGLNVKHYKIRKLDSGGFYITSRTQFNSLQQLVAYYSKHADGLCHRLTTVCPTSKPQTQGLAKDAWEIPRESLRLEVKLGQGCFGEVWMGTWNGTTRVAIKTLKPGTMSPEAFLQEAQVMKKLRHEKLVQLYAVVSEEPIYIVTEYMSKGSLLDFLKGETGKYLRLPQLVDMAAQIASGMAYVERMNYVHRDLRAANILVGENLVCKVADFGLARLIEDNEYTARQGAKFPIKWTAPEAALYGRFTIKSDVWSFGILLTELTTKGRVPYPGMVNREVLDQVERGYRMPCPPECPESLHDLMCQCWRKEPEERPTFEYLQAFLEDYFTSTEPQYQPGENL
How it was run: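 It competes with test compounds against biotinylated EPQY*EEIPI (6.0 nM) on streptavidin-coated plates for 1 h at rt. Detection is anti-GST, then AP-conjugated secondary with pNPP at 405 nm. IC50 comes from nonlinear regression, adjusted to the on-plate control peptide.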

[2] = biological target: Growth factor receptor-bound protein 2 (Homo sapiens, UniProt P62993); test: Inhibitory activity against binding of Growth factor receptor bound protein 2 to biotinylated KPFY*VNVEF Peptide by ELISA.
Sequence of Growth factor receptor-bound protein 2 (P62993 whole entry): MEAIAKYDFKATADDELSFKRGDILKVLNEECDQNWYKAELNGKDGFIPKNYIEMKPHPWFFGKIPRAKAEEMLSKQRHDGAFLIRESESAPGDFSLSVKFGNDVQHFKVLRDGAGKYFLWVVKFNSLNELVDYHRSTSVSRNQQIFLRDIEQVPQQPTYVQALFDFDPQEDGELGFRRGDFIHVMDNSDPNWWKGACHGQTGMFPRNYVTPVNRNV
How it was run: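 It is competed with test compounds against biotinylated KPFY*VNVEF (4.0 nM) captured on streptavidin plates for 1 h at rt. Bound GST is detected by rabbit anti-GST, then AP anti-rabbit with pNPP, read at 405 nm. IC50 comes from nonlinear regression, normalized to the on-plate control peptide.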

Compound	IC50 [1]	IC50 [2]
CC(C)[C@@H]1NC(=O)[C@H](Cc2ccc(OP(=O)(O)O)cc2)NC(=O)CNC(=O)[C@@H]2CCCN2C(=O)[C@H](C(C)C)NC(=O)[C@H](CC(N)=O)NC1=O	> 100 µM	–
CC(C)[C@H]1NC(=O)[C@H](Cc2ccc(OP(=O)(O)O)cc2)NC(=O)CNC(=O)[C@@H]2CCCN2C(=O)[C@@H](C(C)C)NC(=O)[C@H](CC(N)=O)NC1=O	–	0.52 µM
CC(C)[C@H]1NC(=O)[C@H](Cc2ccc(OP(=O)(O)O)cc2)NC(=O)CNC(=O)[C@H]2CCCN2C(=O)[C@@H](C(C)C)NC(=O)[C@H](CC(N)=O)NC1=O	> 100 µM	10.8 µM
CC(C)[C@@H]1NC(=O)[C@H](Cc2ccc(OP(=O)(O)O)cc2)NC(=O)CCCCCCNC(=O)[C@@H]2CCCN2C(=O)[C@H](C(C)C)NC(=O)[C@H](CC(N)=O)NC1=O	> 100 µM	–
CC(C)[C@H]1NC(=O)[C@H](Cc2ccc(OP(=O)(O)O)cc2)NC(=O)CCCCCCNC(=O)[C@@H]2CCCN2C(=O)[C@@H](C(C)C)NC(=O)[C@H](CC(N)=O)NC1=O	–	0.6 µM
CC(=O)N[C@H]1CCCCNC(=O)[C@H]2CCCN2C(=O)[C@H](C(C)C)NC(=O)[C@@H](CC(N)=O)NC(=O)[C@H](CC(C)C)NC(=O)[C@@H](Cc2ccc(OP(=O)(O)O)cc2)NC1=O	> 150 µM	1.34 µM
CC(=O)N[C@H]1CCCCNC(=O)[C@H]2CCCN2C(=O)[C@H](CC2CCCCC2)NC(=O)[C@@H](CC(N)=O)NC(=O)[C@H](C(C)C)NC(=O)[C@@H](Cc2ccc(OP(=O)(O)O)cc2)NC1=O	> 150 µM	0.11 µM
CC(=O)N[C@@H]1CCCCNC(=O)[C@H]2CCCN2C(=O)[C@H](C(C)C)NC(=O)[C@@H](CC(N)=O)NC(=O)[C@H](C(C)C)NC(=O)[C@@H](Cc2ccc(OP(=O)(O)O)cc2)NC1=O	73 µM	0.18 µM
CC(=O)N[C@H]1CSSC[C@@H](C(=O)O)NC(=O)[C@H]2CCCN2C(=O)[C@H](C(C)C)NC(=O)[C@@H](CC(N)=O)NC(=O)[C@H](C(C)C)NC(=O)[C@@H](Cc2ccc(OP(=O)(O)O)cc2)NC1=O	38 µM	–
CC(C)[C@@H]1NC(=O)[C@H](Cc2ccc(OP(=O)(O)O)cc2)NC(=O)OCCCCCNC(=O)[C@@H]2CCCN2C(=O)[C@H](C(C)C)NC(=O)[C@H](CC(N)=O)NC1=O	> 100 µM	–
CC(C)[C@H]1NC(=O)[C@H](Cc2ccc(OP(=O)(O)O)cc2)NC(=O)OCCCCCNC(=O)[C@@H]2CCCN2C(=O)[C@@H](C(C)C)NC(=O)[C@H](CC(N)=O)NC1=O	–	0.71 µM
CC(=O)N[C@H]1CCCCNC(=O)[C@H]2CCCN2C(=O)[C@H](C(C)C)NC(=O)[C@@H](CC(N)=O)NC(=O)[C@H](C(C)C)NC(=O)[C@@H](Cc2ccc(OP(=O)(O)O)cc2)NC1=O	> 150 µM	0.07 µM
CC(=O)N[C@H]1CCCCNC(=O)[C@H]2CCCN2C(=O)[C@H](C(C)C)NC(=O)[C@@H](CC(N)=O)NC(=O)[C@H](CC2CCCCC2)NC(=O)[C@@H](Cc2ccc(OP(=O)(O)O)cc2)NC1=O	> 150 µM	1.61 µM
CC(C)[C@H](NC(=O)[C@H](CC(N)=O)NC(=O)[C@@H](NC(=O)[C@H](Cc1ccc(OP(=O)(O)O)cc1)NC(=O)[C@H](Cc1ccccc1)NC(=O)[C@@H]1CCCN1C(=O)[C@@H](N)CCCCN)C(C)C)C(=O)N[C@@H](CCC(=O)O)C(=O)N[C@@H](Cc1ccccc1)C(=O)O (H-KPF[pY]VNVEF-OH)	–	0.7 µM
CCCCNC(=O)[C@@H]1CCCN1C(=O)[C@@H](NC(=O)[C@H](CC(N)=O)NC(=O)[C@@H](NC(=O)[C@H](Cc1ccc(OP(=O)(O)O)cc1)NC(=O)CC)C(C)C)C(C)C (Propionyl-[pY]VNVP-NHBu)	> 100 µM	1.63 µM
